Hits are enriched below; roughly 8.9% of the tested compounds scored in any of these assays.
MT stabilize HCS = stabilizes microtubules in HeLa cells | AID 2205 | 0.83% of 200,000 active | HeLa tubulin immunostaining HCS, 24 h; share of cells brighter than vehicle mean+2SD | % tubulin-high responders, % at 10 µM;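 active means plate Z-score above 3 for both tubulin-high and condensed-nucleus cell shares, with cell loss under 80%, at 10 µM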;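 further: anti alpha tubulin signal scored within the nucleus-defined area of each cell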
b-catenin transl = beta-catenin nuclear translocation modulation | AID 1665 | HeLa beta-catenin nuclear translocation, immunofluorescence imaging | nuclear translocation activity, % at 5 µM | 0.3% of 190,000 active;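 active means nuclear translocation activity above 50% at 5 µM, with a well cell count of 50 or more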;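 further: per-cell ratio of nuclear to cytoplasmic median beta-catenin stain intensity; plate controls were DMSO negative control for no effect and GSK-3 inhibitor IX positive control for full effect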
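assay system = human HeLa cells, endogenous beta-catenin | times = compound treatment 24 h, 37°C, 5% CO2 | detection = Anti-beta-catenin immunofluorescence on PFA-fixed, Triton-permeabilized cells, DAPI nuclei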
HSV augment = increases HSV replication in cells. HSV replication augmentation in cells, fold increase. maximum fold increase. 0.005% of 220,000 active. AID 1956; in the data active means maximum fold increase above about 1.5; tested in PC3 cells
Dynein transport = blocks dynein driven cargo transport along microtubules; z-score, hits read low; 0.47% of 220,000 active; 3617.4 mouse cells, GR-EGFP nuclear translocation imaging; test concentration mostly 20 µM; stimulated with dexamethasone, 1 µM; stronger effect = lower value;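 active means plate z-score of nuclear minus cytoplasmic receptor signal below a set negative limit, without overly bright fluorescence or cell loss, cut at about -3.5 in these data, passing the limit was not always enough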;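 further: z-score of nuclear minus cytoplasmic ring GR-EGFP intensity difference per well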
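Buffer or medium – tet-free medium with charcoal-stripped serum · Signal – automated 10x imaging of fixed Hoechst-stained cells · Also added – dexamethasone agonist, 1.0 µM final, for 30 min · Incubation – induction 48 h, compound 1 h, agonist 30 min · Read-out – GR-EGFP nuclear translocation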
Lmaj promast = Leishmania major promastigote growth inhibition. Leishmania major promastigotes, resazurin fluorescence viability. inhibition, % at 10 µM. 9% of 200,000 active. AID 1063; in the data active means inhibition above about 50%;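 further: promastigotes grown with compound for 44 hours at 28 °C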
An asterisk follows results filed as active; i = inactive; ? = inconclusive; nt = no result given.

SMILES	MT stabilize HCS	b-catenin transl	HSV augment	Dynein transport	Lmaj promast
CCOC(=O)c1nc(NCc2ccccc2)c2ccccc2n1	2.7	1.2	i	-0.167	52.3*
O=C(NC1CCCc2ccccc21)c1ccccc1Br (centres undefined)	2.4	-1.4	i	-0.427	-4.1
O=C(c1ccc(Cn2c(=S)[nH]c3cc4c(cc3c2=O)OCO4)cc1)N1CCN(c2ccccc2)CC1	2.6	-1.0	i	1.62	15.4
CCOC(=O)C1=NN(c2ccc(OC)cc2)C(c2ccccc2)CC1=O (centres undefined)	3.6	3.9	i	0.185	60.6*
N/C(COc1cccc(Cl)c1)=N\O	nt	-1.6	i	0.442	nt
COc1ccc(/C(O)=C2/C(=O)C(=O)N(CCCN(C)C)C2c2ccccc2)cc1Cl (centres undefined)	2.5	-8.1	i	1.32	-5.6
COc1cccc(/C(C#N)=C/c2c(-c3ccc(Cl)cc3)nc3c(C)cccn23)c1	1.6	2.2	i	0.945	67.2*
COc1ccc(S(=O)(=O)N2CCN(Cc3ccc(Cl)cc3)CC2)cc1	2.4	-0.2	i	-0.368	50.6*
CNC(=S)N1N=C(c2ccc(Br)cc2)CC1c1ccc(Br)cc1 (centres undefined)	1.0	-6.2	i	-0.498	100.2*
CN(c1ccccc1C(=O)O)S(C)(=O)=O	3.8	-3.8	i	-0.365	-1.8
COc1cc2c(cc1OC)C(NC(=O)C(F)(F)F)C/C2=N\O (centres undefined)	2.6	-2.3	i	-0.507	-3.1
Cc1cc(Cn2ccnc2)c(C)cc1Cn1ccnc1	42.9*	-0.9	i	-0.346	98.2*
O=C(N=Nc1c(O)[nH]c2ccc(Br)cc12)c1cc(-c2cccc3ccccc23)n[nH]1	1.8	0.6	i	1.06	66.2*
Cn1cccc1/C=C1\SC(=Nc2ccc(O)cc2)NC1=O	nt	82.7*	i	-0.276	nt
COc1c(F)c(F)c(C(=O)Nc2ccc(N3CCN(Cc4ccccc4)CC3)cc2)c(F)c1F	2.7	-2.2	i	-0.72	51.7*
O=C(N/N=C/c1ccc(N2CCOCC2)o1)c1cccc([N+](=O)[O-])c1	5.4	nt	i	0.221	-3.1
Nc1nc(NC(=O)c2ccccc2)nn1-c1ccccc1	2.7	-1.9	i	0.339	-2.9
CNCC(=O)Nc1ccc(OC(F)(F)F)cc1	3.7	-0.4	i	-0.791	-0.6
O=C(N/N=C/c1cc(Cl)ccc1O)c1ccc(Br)cc1	8.2	-0.2	i	0.209	98.6*
O=C1CC(c2ccccc2Cl)=NN(c2ncnc3ccccc23)C1=O	4.0	-3.7	?	0.474	83.0*
Cc1ccc(Oc2cc(NC(=O)CCCn3nc([N+](=O)[O-])c(Cl)c3C)cc([N+](=O)[O-])c2)cc1	3.4	-1.0	i	-0.42	24.4
CCCc1[nH][nH]c(=O)c1C(c1ccc(Cl)cc1)C(C#N)C#N (centres undefined)	2.5	4.9	i	-1.23	33.5
C(=N\Nc1ncnc2sc3c(c12)CCC3)/c1ccncc1	2.5	8.3	i	1.37	65.9*
COc1ccc(CN=C(N)N=C(N)N)cc1Cl	6.3	-1.5	i	-0.215	-5.1
COc1ccc(-c2csc(C)n2)cc1Br	2.9	-2.0	i	0.241	1.5
SMILES	MT stabilize HCS	b-catenin transl	HSV augment	Dynein transport	Lmaj promast
COCCNC(=O)c1c(N)n(CCC2=CCCCC2)c2nc3ccccc3nc12	1.4	nt	?	-1.36	100.2*
Cc1ccc(Cl)cc1NC(=S)N(Cc1cccnc1)Cc1ccccc1Cl	3.1	-1.5	i	0.164	98.6*
Cc1cccc(Cc2c(C)nc3c(C(=O)NCc4ccco4)cnn3c2C)c1	4.5	-4.2	i	-1.1	24.6
O=C(Nc1ccccc1)c1sc(N2CCOCC2)nc1-c1ccccc1	3.6	-0.1	nt	0.88	12.9
O=[N+]([O-])c1c(NCCCO)cc(N2CCN(Cc3ccc4c(c3)OCO4)CC2)c2nonc12	2.0	-3.2	i	0.065	0.9
Cc1cccc(NC(=O)CCC(=O)OCc2ccc(Br)cc2)c1	4.4	-2.4	i	0.412	-1.4
O=C1CN(C(=O)c2ccc(Br)o2)C(c2ccccc2)c2cc(Cl)ccc2N1 (centres undefined)	8.0	nt	i	0.96	87.3*
COc1ccc2c(c1)NC(c1cc(Cl)cc(Cl)c1O)c1cccn1-2 (centres undefined)	2.4	1.7	i	-0.47	-1.0
Cc1ccccc1N1CCN(Cc2nc(Cc3ccccc3)no2)CC1	4.3	0.6	i	-0.0257	0.5
CCN(CCCNC(=O)CC(C(=O)N1CCc2ccccc21)n1ccnc1)c1cccc(C)c1 (centres undefined)	3.9	1.6	i	0.152	99.8*
O=C1OCC2=C1C(c1ccc(F)cc1)c1cc3c(cc1N2)OCCO3 (centres undefined)	11.6	77.9*	i	-0.125	-0.3
COc1ccc(N=C2SC(CC(=O)Nc3ccccc3)C(=O)N2CCN2CCOCC2)cc1 (centres undefined)	4.3	-1.8	i	1.02	55.7*
COc1ccc(CCn2c(N)c(C(=O)NCc3ccco3)c3nc4ccccc4nc32)cc1OC	2.1	-5.6	i	-0.0769	-2.2
COc1ccc2nc(N3C(=O)/C(=C/c4ccc(Cl)cc4)NC3=S)sc2c1	2.1	0.9	i	-2.81	60.0*
COCCCN1CN(S(=O)(=O)c2ccc(Cl)cc2)c2nc3ccccc3nc21	3.3	-2.2	i	0.0198	59.2*
CCC(C)NCCCOc1ccc([N+](=O)[O-])cc1 (centres undefined)	2.3	-0.7	i	-0.223	12.4
CCN(CC)C(=O)CSc1nc2c(sc(=S)n2-c2ccccc2)c(=O)n1Cc1ccco1	2.8	nt	i	-1.32	39.0
COc1cccc(C(=O)NNC(=O)CCc2ccccc2)c1	6.4	0.8	i	-0.608	-6.1
O=S(=O)(c1ccc(N2CCN(CCO)CC2)nc1)N1CCCCC1	5.3	-3.1	i	2.42	60.2*
COc1ccccc1CN1CCN(C(=O)c2ccncc2)CC1	2.2	0.2	nt	-0.435	-3.3
O=C(Nc1ccc2nc(-c3cccnc3)[nH]c2c1)C1CCCCC1	3.1	7.6	i	-0.0461	68.0*
COc1ccccc1NS(=O)(=O)c1cccc(C(=O)OCC(=O)Nc2cc(C)on2)c1	2.2	0.9	i	-0.661	28.0
COc1cc(Br)cc2cc(C(=O)N3CCN(C(=O)c4ccco4)CC3)c(=O)oc12	6.8	-0.3	i	0.363	-3.3
Cc1ccnc(NC(=S)NC(=O)/C=C/c2ccco2)c1	21.0*	-1.5	i	-0.343	-6.0
CC(Sc1nc2nn(-c3ccccc3)c(=O)c-2c2n1CCCCC2)C(N)=O (centres undefined)	1.0	0.0	i	1.14	-2.5
CN(C)C(CNC(=O)/C=C/c1cccc(Cl)c1)c1ccccc1 (centres undefined)	5.2	-0.9	i	-0.26	75.4*
COc1ccc(CCNC(=O)c2cc(C(=O)c3cc(Cl)ccc3O)cn(CCc3ccc(OC)cc3)c2=O)cc1	1.9	1.1	i	-0.846	99.5*
COc1ccccc1CN1CCSCC1	1.6	-9.1	i	0.339	62.8*

Assay outcomes: PubChem, several laboratories
